Our source for the Predrug and Postdrug values is ChEMBL document CHEMBL1129547, “Synthesis and biological evaluation of naphthyldesferrithiocin iron chelators” (1996).

A short description of test [1]: The amount of iron absorbed by the untreated over a period of 3 days animals at prodrug dosage of 300(umol/kg) (route sub cutaneous) using 40% cremophore as vehical in Cebus monkeys. In kind it is functional. Summed up: (§1)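 Baseline period in iron-overloaded Cebus monkeys housed in metabolic cages on a low-iron liquid diet begun 7 days before dosing, fed by body weight with intake monitored. Iron intake and output were measured over the 3 days before drug administration (day −2 to day 0). Urine and feces were collected at 24-h intervals and iron determined by flame atomic absorption. Net balance = intake − (urinary + fecal iron).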

Test [2] is described as follows: The amount of iron absorbed by the treated animals at postdrug dosage of 300(umol/kg) (route per oral)using 40% cremophore as vehical in Cebus monkeys. The class given is functional. Summed up:
(§2)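 Iron-overloaded Cebus monkeys were kept in metabolic cages on a low-iron liquid diet starting 7 days before dosing, fed by body weight with intake monitored, and fasted 24 h before dosing. They were sedated with ketamine (7–10 mg/kg im) plus scopolamine (0.04–0.07 mg/kg im). Urine and feces were collected every 24 h over days 1–3 and iron measured by flame AA. Iron balance = dietary intake − (urinary + fecal iron).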

The nature of test [3]: The amount of iron absorbed by the treated animals at postdrug dosage of 300(umol/kg) (route sub cutaneous) using 40% cremophore as vehical in Cebus monkeys. The class given is functional. Summed up: as §2
A short description of test [4]: The amount of iron absorbed by the untreated over a period of 3 days animals at prodrug dosage of 300(umol/kg) (route per oral)using 40% cremophore as vehical in Cebus monkeys. In kind it is functional. Summed up:
as §1

The nature of test [5]: The amount of iron absorbed by the untreated over a period of 3 days animals at prodrug dosage of 150(umol/kg) (route sc)using distill water as vehical. In kind it is functional, Cercopithecidae. Summed up:
as §1

Test [6] can be described thus: The amount of iron absorbed by the treated animals at postdrug dosage of 150(umol/kg) (route sc)using distill water as vehical. In kind it is functional, Cercopithecidae. Summed up:
as §2

Test [7] in a line: The amount of iron absorbed by the untreated over a period of 3 days animals at prodrug dosage of 150(umol/kg) (route per oral)using 40% cremophore as vehical in Cebus monkeys. In kind it is functional. Summed up: as §1
The nature of test [8]: The amount of iron absorbed by the treated animals at postdrug dosage of 150(umol/kg) (route per oral)using 40% cremophore as vehical in Cebus monkeys. In kind it is functional. Summed up:
as §2

The structures appear in SMILES notation.

Turning to `O=C(O)[C@@H]1CSC(c2cc3ccccc3cc2O)=N1`, the Predrug amounted to 80 µg/kg in test [1] and 118 µg/kg in test [4]. The Postdrug worked out at 49 µg/kg in test [2] and 120 µg/kg in test [3].

Turning to `O=C(O)[C@H]1CSC(c2c(O)ccc3ccccc23)=N1`, the Postdrug in test [2] was 381 µg/kg. Also, the Predrug in test [4] was 358 µg/kg.

`O=C(O)[C@@H]1CSC(c2c(O)ccc3ccccc23)=N1`: the results for the Predrug in test [1] and in test [4] were 26 µg/kg and 54 µg/kg, respectively. For the same molecule, the Postdrug is 63 µg/kg in test [2] and -9 µg/kg in test [3].

With `O=C(O)[C@H]1CSC(c2cc3ccccc3cc2O)=N1`, the Predrug in test [1] was determined as 164 µg/kg; in test [4] it was 25 µg/kg. Also, the results for the Postdrug in test [2] and in test [3] were -162 µg/kg and 156 µg/kg, respectively.

Take `CC(=O)N(O)CCCCCNC(=O)CCC(=O)N(O)CCCCCNC(=O)CCC(=O)N(O)CCCCCN` [DEFEROXAMINE]: the Predrug in test [5] worked out at 217 µg/kg. The molecule further came in with a Postdrug in test [6] of 245 µg/kg.

Turning to `C[C@]1(C(=O)O)CSC(c2ncccc2O)=N1` [DESFERRITHIOCIN], the Predrug in test [7] was 230 µg/kg. In addition, the Postdrug in test [8] is -500 µg/kg.
